Assay [1] concerns MCF7. Kind of assay: Cytotoxicity against doxorubicin-resistant human MCF7 cells under hypoxic condition assessed as growth inhibition after 74 hrs by sulforhodamine B assay. In kind it is functional, cell-based. Conditions: MCF7, 74 h. Summed up: (§1)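 Cells grown in 96-well plates for 74 h across a range of test concentrations; growth measured by sulforhodamine B staining and IC50 taken as 50% inhibition of growth. Hypoxic arm held in an anaerobic chamber flushed with 95% N2/5% CO2; oxic arm in oxygen-rich conditions.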
In general terms: The SRB assay estimates cell density from bound dye.

Assay [2] addresses DNA topoisomerase 2-alpha (Homo sapiens) (UniProt P11388). Put plainly: Inhibition of DNA topoisomerase 2-mediated DNA fragmentation at 10 uM pretreated with 1% O2 for 2 hrs measured by gel electrophoresis analysis. Summed up: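 Before the Topo II assay, compound incubated with rat liver S-9 fraction in 1% O2 or normal air for 2 h at 37 °C. Proteins were precipitated with ethanol and the sample centrifuged; the supernatant was then tested for inhibition of Topo II DNA fragmentation by gel electrophoresis.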

Assay [3] has as its system MCF7. Kind of assay: Cytotoxicity against doxorubicin-sensitive human MCF7 cells under oxic condition assessed as growth inhibition after 74 hrs by sulforhodamine B assay. Conditions: MCF7, 74 h. The assay is classed as functional, cell-based. Summed up:
as §1

The subject of assay [4] is MCF7. Put plainly: Cytotoxicity against doxorubicin-sensitive human MCF7 cells under hypoxic condition assessed as growth inhibition after 74 hrs by sulforhodamine B assay. The assay is classed as functional, cell-based. Conditions: MCF7, 74 h. The gist of the method:
as §1

The test system of assay [5] is Nucleic Acid. Kind of assay: Binding affinity to DNA assessed as bathochromic shift by UV-spectroscopic analysis with compound pretreatment with CYP450. The assay is classed as nucleic-acid assay. The gist of the method: (§2)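 UV absorbance scans of compound recorded with sequentially increasing DNA concentrations; binding judged from hypochromicity and bathochromic shift. CYP450 pretreatment where applicable: incubation with rat liver S-9 fraction in 1% O2, 2 h, 37 °C, proteins precipitated with ethanol, supernatant after centrifugation used.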

The subject of assay [6] is LoVo. Put plainly: Cytotoxicity against human LoVo cells under oxic condition assessed as growth inhibition after 74 hrs by sulforhodamine B assay. In kind it is functional, cell-based. The gist of the method:
as §1

Assay [7] concerns Nucleic Acid. Put plainly: Displacement of ethidium bromide from DNA at 50 uM by fluorometric analysis. In kind it is nucleic-acid assay. Summed up:
(§3)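 Fluorescence read-out of ethidium bromide displacement from DNA; IC50 is concentration reducing ethidium bromide binding by 50%; tested up to 50 μM.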

The target in assay [8] is DNA topoisomerase 2-alpha (Homo sapiens) (UniProt P11388). Put plainly: Inhibition of DNA topoisomerase 2-mediated DNA fragmentation at 50 uM by gel electrophoresis analysis. The gist of the method: (§4)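 Topo II incubated with DNA and compound; products resolved by gel electrophoresis, with intact DNA as a single band and Topo II fragmentation giving multiple bands.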

The test system of assay [9] is LoVo. Put plainly: Cytotoxicity against human LoVo cells under hypoxic condition assessed as growth inhibition after 74 hrs by sulforhodamine B assay. The assay is classed as functional, cell-based. Summed up:
as §1

Assay [10] deals with Nucleic Acid. Put plainly: Binding affinity to DNA assessed as increase in hypochromicity by UV-spectroscopic analysis without compound pretreatment with CYP450. The assay is classed as nucleic-acid assay. The gist of the method:
as §2

The test system of assay [11] is Nucleic Acid. Put plainly: Binding affinity to DNA assessed as increase in hypochromicity by UV-spectroscopic analysis with compound pretreatment with CYP450. In kind it is nucleic-acid assay. The gist of the method:
as §2

Assay [12] has as its system MCF7. Put plainly: Cytotoxicity against doxorubicin-resistant human MCF7 cells under oxic condition assessed as growth inhibition after 74 hrs by sulforhodamine B assay. The assay is classed as functional, cell-based. To be noted: MCF7, 74 h. The gist of the method:
as §1

Assay [13] has as its target Nucleic Acid. Put plainly: Displacement of ethidium bromide from DNA by fluorometric analysis. In kind it is nucleic-acid assay. The gist of the method:
as §3

For assay [14], the target named is DNA topoisomerase 2-alpha (Homo sapiens) (UniProt P11388). Put plainly: Inhibition of DNA topoisomerase 2-mediated DNA fragmentation at 10 uM by gel electrophoresis analysis. Summed up: as §4

Structures can show the parent of a compound that is named as a salt. Active and inactive are the calls of the source. The rule behind the calls is not given here. Where only a bound is given, the exact number is not on record here.

Broadly, the IC50 is the concentration that gives 50% inhibition.

Sequence of DNA topoisomerase 2-alpha (Homo sapiens) (P11388 whole entry, the tested form may be a part): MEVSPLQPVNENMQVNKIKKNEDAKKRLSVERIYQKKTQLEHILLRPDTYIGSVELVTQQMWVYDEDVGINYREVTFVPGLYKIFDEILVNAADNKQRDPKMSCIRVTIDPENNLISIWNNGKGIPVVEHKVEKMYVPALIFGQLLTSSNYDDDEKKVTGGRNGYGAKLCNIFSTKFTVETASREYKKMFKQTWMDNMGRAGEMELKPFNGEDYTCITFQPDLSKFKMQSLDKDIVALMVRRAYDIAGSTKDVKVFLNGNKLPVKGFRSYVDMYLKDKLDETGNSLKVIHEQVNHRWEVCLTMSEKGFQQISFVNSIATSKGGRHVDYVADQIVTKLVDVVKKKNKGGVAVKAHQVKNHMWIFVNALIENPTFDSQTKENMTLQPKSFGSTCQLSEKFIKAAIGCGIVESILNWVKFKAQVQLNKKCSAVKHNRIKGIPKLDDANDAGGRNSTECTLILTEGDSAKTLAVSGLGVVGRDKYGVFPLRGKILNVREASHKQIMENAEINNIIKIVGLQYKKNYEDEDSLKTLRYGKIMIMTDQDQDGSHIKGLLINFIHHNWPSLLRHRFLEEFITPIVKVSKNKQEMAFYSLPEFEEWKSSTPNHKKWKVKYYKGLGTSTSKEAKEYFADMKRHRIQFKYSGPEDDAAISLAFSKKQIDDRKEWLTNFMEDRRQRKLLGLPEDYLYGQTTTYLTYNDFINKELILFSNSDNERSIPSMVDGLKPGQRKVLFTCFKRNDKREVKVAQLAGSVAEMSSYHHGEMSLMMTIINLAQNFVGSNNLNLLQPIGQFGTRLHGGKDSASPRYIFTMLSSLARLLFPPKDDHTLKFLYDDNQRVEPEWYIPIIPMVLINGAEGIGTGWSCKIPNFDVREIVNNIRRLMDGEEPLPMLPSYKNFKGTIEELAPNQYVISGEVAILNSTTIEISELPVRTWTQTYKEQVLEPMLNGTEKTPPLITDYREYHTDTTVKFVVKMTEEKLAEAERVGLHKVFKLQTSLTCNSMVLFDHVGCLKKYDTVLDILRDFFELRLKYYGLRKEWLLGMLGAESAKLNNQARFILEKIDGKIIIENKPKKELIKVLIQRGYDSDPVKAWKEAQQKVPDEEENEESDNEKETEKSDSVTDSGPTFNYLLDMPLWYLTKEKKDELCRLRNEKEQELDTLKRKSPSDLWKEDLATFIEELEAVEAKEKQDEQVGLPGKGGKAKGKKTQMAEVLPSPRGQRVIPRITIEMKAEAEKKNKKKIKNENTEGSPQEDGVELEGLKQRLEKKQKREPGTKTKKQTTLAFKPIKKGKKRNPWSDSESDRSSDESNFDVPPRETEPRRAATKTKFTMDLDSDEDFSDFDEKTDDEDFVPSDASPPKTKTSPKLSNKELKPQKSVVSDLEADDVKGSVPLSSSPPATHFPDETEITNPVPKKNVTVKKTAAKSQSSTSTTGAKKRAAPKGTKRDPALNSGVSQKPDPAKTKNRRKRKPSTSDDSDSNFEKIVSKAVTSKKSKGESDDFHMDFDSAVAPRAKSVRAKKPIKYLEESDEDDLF

For `C[N+](C)([O-])CCNc1ccc2c3c(nn2CC[N+](C)(C)[O-])-c2cnccc2C(=O)c13`, the IC50 in assay [1] is 1300 nM; in assay [3] it was greater than 25000 nM; in assay [4], 5000 nM; in assay [6], greater than 25000 nM; in assay [9], 1500 nM; in assay [12], greater than 25000 nM. The inhibition result in assay [2] was “Active”. Further, the result in assay [5] and in assay [11] was Active. The result in assay [7] and in [10] was inactive. In [8], the inhibition result was “inactive”.
As for `CN(C)CCNc1ccc2c3c(nn2CCN(C)C)-c2cnccc2C(=O)c13`, the IC50 was 1200 nM in assay [1]; 900 nM in assay [3]; 4000 nM in assay [4]; 6800 nM in [13]; 1300 nM in [6]; 3300 nM in assay [9]. Further, in assay [12], the IC50 is 1000 nM. Besides, the inhibition result in assay [2] and in assay [14] was “Active” in each case.
For `O=C1c2c(O)ccc(O)c2C(=O)c2c(NCCNCCO)ccc(NCCNCCO)c21` [MITOXANTRONE HYDROCHLORIDE], the IC50 was greater than 10000 nM in assay [1]; 100 nM in [3]; 1000 nM in [4]; 4500 nM in [13]; 100 nM in [6]; 900 nM in assay [9]. Also, the IC50 in assay [12] was 4700 nM.

The values are drawn from ChEMBL document CHEMBL1921783, “Hypoxia activated prodrugs of a 9-aza-anthrapyrazole derivative that has promising anticancer activity” (J Med Chem, 2011).
